Columns and labels:
[1] = Inhibition of HCV 1a recombinant full length NS3/4A protease; parameters: species or system Hepatitis C virus subtype 1a
In short: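 Preincubated 30 min at room temperature, then started with 2 μM FRET substrate RET S1. Fluorescence (ex 355/em 500 nm) followed 20 min. IC50 by non-linear fit; Ki = IC50/(1+S/Km), assuming competitive inhibition.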

Hepatitis C virus = assay: Antiviral activity against HCV 1b replicon in Huh7 cells after 48 hrs; type: functional, organism-based, Hepacivirus hominis; details: genotype 1b, Huh-7, 48 h
In short: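 Huh-7 cells carrying a subgenomic genotype 1b replicon with firefly luciferase, kept under 0.5 mg/ml G418. Cells seeded at 1500 per well, dosed after 24 h with fivefold serial dilutions (DMSO ≤1% final), incubated 48 h, then lysed for luciferase read-out. EC50 is the concentration lowering luciferase signal 50% versus untreated control.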

Cathepsin B = Cathepsin B (Homo sapiens, UniProt P07858); assay: Inhibition of human cathepsin B
[2] = Inhibition of human elastase
[3] = Inhibition of human chymotrypsin

| SMILES | Ki [1] [nM] | EC50 (Hepatitis C virus) [nM] | Ki (Cathepsin B) [nM] | Ki [2] [nM] | Ki [3] [nM] |
| --- | --- | --- | --- | --- | --- |
| COc1ccc2c(O[C@H]3CC4C(=O)N(NC(=O)OC(C)(C)C)CCCCCCC=C[C@@H]5C[C@@]5(C(=O)O)NC(=O)[C@@H]4C3)cc(-c3ccccc3)nc2c1 (stereo partly specified) | > 10000 | > 10000 |  |  |  |
| COc1ccc2c(O[C@@H]3C[C@H]4C(=O)N[C@]5(C(=O)O)C[C@H]5/C=C\CCCCCN(N)C(=O)[C@@H]4C3)cc(-c3ccccc3)nc2c1 | 120 | > 10000 |  |  |  |
| COc1ccc2c(O[C@@H]3C[C@H]4C(=O)N[C@]5(C(=O)O)C[C@H]5C=CCCCCN(C)C(=O)[C@@H]4C3)cc(-c3ccccc3)nc2c1 | 44 | 2200 |  |  |  |
| COc1ccc2c(O[C@H]3C=C4C(=O)N(N)CCCCC/C=C\[C@@H]5C[C@@]5(C(=O)O)NC(=O)[C@@H]4C3)cc(-c3ccccc3)nc2c1 | 110 | 4500 |  |  |  |
| COc1ccc2c(O[C@@H]3C[C@H]4C(=O)N[C@]5(C(=O)O)C[C@H]5/C=C\CCCCCN(NC(=O)OC(C)(C)C)C(=O)[C@@H]4C3)cc(-c3ccccc3)nc2c1 | 710 | > 10000 |  |  |  |
| COc1ccc2c(O[C@@H]3C[C@H]4C(=O)N[C@]5(C(=O)O)C[C@H]5/C=C\CCCN(NC(=O)OC(C)(C)C)C(=O)[C@@H]4C3)cc(-c3ccccc3)nc2c1 | 130 | > 10000 |  |  |  |
| COc1ccc2c(O[C@H]3C[C@H]4C(=O)NCCCCC=C[C@@H]5C[C@@]5(C(=O)O)NC(=O)[C@@H]4C3)cc(-c3ccccc3)nc2c1 | 260 | > 10000 |  |  |  |
| COc1ccc2c(O[C@H]3CC4C(=O)N(N)CCCCCCC=C[C@@H]5C[C@@]5(C(=O)O)NC(=O)[C@@H]4C3)cc(-c3ccccc3)nc2c1 (stereo partly specified) | > 10000 | > 10000 |  |  |  |

These reach a lower Ki [1]. Values come first.

| Ki [1] [nM] | EC50 (Hepatitis C virus) [nM] | Ki (Cathepsin B) [nM] | Ki [2] [nM] | Ki [3] [nM] | SMILES |
| --- | --- | --- | --- | --- | --- |
| 31 | > 10000 |  |  |  | COc1ccc2c(O[C@@H]3C[C@H]4C(=O)N[C@]5(C(=O)O)C[C@H]5C=CCCCCN(NC(=O)OC(C)(C)C)C(=O)[C@@H]4C3)cc(-c3ccccc3)nc2c1 |
| 0.07 | 530 |  |  |  | COc1ccc2c(O[C@@H]3C[C@H]4C(=O)N[C@]5(C(=O)NS(=O)(=O)C6CC6)C[C@H]5C=CCCCCN(NC(=O)OC(C)(C)C)C(=O)[C@@H]4C3)cc(-c3ccccc3)nc2c1 |
| 2.2 | 4400 |  |  |  | COc1ccc2c(O[C@H]3C[C@H]4C(=O)NCCCCC=C[C@@H]5C[C@@]5(C(=O)NS(=O)(=O)C5CC5)NC(=O)[C@@H]4C3)cc(-c3ccccc3)nc2c1 |
| 0.41 | 9.1 | 2200 | > 5000 | > 5000 | COc1ccc2c(O[C@@H]3C[C@H]4C(=O)N[C@]5(C(=O)NS(=O)(=O)C6CC6)C[C@H]5C=CCCCCN(C)C(=O)[C@@H]4C3)cc(-c3ccccc3)nc2c1 |
| 6 | 7600 |  |  |  | COc1ccc2c(O[C@@H]3C[C@H]4C(=O)N[C@]5(C(=O)O)C[C@H]5C=CCCCCN(N)C(=O)[C@@H]4C3)cc(-c3ccccc3)nc2c1 |
| 0.19 | 33 |  |  |  | COc1ccc2c(O[C@@H]3C[C@H]4C(=O)N[C@]5(C(=O)NS(=O)(=O)C6CC6)C[C@H]5C=CCCCCN(N)C(=O)[C@@H]4C3)cc(-c3ccccc3)nc2c1 |
